According to ChEMBL document CHEMBL5678810:
Calls of active or inactive are those of the source. The rule behind the calls is not given here.

Tests used:
[1] = biological target: Serine/threonine-protein kinase A-Raf (Homo sapiens) (UniProt P10398); assay: Inhibition of ARAF Lys2 labeling site in human HEL cell lysate at 10 uM by KiNativ profiling analysis relative to control; type: subcellular
[2] = test system: Tyrosine-protein kinase ABL1 (Homo sapiens), P00519 [H396P]; assay: Inhibition of T7 bacteriophage fused human phosphorylated ABL1 H396P mutant at 10 uM by KINOMEscan analysis relative to control
[3] = test system: Tyrosine-protein kinase ABL1 (Homo sapiens), P00519 [Q252H]; assay: Inhibition of T7 bacteriophage fused human nonphosphorylated ABL1 Q252H mutant at 10 uM by KINOMEscan analysis relative to control
[4] = biological target: Tyrosine-protein kinase ABL1 (Homo sapiens) (UniProt P00519); assay: Inhibition of T7 bacteriophage fused human phosphorylated ABL1 at 10 uM by KINOMEscan analysis relative to control
[5] = biological target: Cyclin-dependent kinase 8 (Homo sapiens) (UniProt P49336); assay: Inhibition of T7 bacteriophage fused human CDK8 at 10 uM by KINOMEscan analysis relative to control
Cyclin-dependent kinase 8 (Homo sapiens), sequence (P49336 whole entry, the tested form may be a part): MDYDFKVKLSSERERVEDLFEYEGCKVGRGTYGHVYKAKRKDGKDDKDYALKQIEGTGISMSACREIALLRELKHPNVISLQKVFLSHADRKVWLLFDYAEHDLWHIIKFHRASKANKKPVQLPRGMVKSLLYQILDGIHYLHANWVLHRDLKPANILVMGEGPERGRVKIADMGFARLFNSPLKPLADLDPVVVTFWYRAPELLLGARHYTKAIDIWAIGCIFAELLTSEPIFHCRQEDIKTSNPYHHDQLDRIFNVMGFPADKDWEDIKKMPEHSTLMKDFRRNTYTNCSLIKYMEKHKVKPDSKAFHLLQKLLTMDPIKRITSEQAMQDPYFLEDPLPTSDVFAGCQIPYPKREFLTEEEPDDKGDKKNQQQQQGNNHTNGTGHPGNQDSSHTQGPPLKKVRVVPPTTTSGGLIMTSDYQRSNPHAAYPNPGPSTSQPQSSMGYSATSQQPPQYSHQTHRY

[6] = biological target: Cyclin-dependent kinase-like 2 (Homo sapiens) (UniProt Q92772); assay: Inhibition of T7 bacteriophage fused human CDKL2 at 10 uM by KINOMEscan analysis relative to control
[7] = biological target: Ephrin type-B receptor 3 (Homo sapiens) (UniProt P54753); assay: Inhibition of T7 bacteriophage fused human EPHB3 at 10 uM by KINOMEscan analysis relative to control
[8] = biological target: Mitogen-activated protein kinase 6 (Homo sapiens) (UniProt Q16659); assay: Inhibition of T7 bacteriophage fused human ERK3 at 10 uM by KINOMEscan analysis relative to control
[9] = test system: Receptor-type tyrosine-protein kinase FLT3 (Homo sapiens), P36888 [D835Y]; assay: Inhibition of T7 bacteriophage fused human FLT3 D835Y mutant at 10 uM by KINOMEscan analysis relative to control
[10] = biological target: Tyrosine-protein kinase Fyn (Homo sapiens) (UniProt P06241); assay: Inhibition of T7 bacteriophage fused human FYN at 10 uM by KINOMEscan analysis relative to control
[11] = biological target: Inhibitor of nuclear factor kappa-B kinase subunit alpha (Homo sapiens) (UniProt O15111); assay: Inhibition of T7 bacteriophage fused human IKK-alpha at 10 uM by KINOMEscan analysis relative to control
Inhibitor of nuclear factor kappa-B kinase subunit alpha (Homo sapiens), sequence (O15111 whole entry, the tested form may be a part): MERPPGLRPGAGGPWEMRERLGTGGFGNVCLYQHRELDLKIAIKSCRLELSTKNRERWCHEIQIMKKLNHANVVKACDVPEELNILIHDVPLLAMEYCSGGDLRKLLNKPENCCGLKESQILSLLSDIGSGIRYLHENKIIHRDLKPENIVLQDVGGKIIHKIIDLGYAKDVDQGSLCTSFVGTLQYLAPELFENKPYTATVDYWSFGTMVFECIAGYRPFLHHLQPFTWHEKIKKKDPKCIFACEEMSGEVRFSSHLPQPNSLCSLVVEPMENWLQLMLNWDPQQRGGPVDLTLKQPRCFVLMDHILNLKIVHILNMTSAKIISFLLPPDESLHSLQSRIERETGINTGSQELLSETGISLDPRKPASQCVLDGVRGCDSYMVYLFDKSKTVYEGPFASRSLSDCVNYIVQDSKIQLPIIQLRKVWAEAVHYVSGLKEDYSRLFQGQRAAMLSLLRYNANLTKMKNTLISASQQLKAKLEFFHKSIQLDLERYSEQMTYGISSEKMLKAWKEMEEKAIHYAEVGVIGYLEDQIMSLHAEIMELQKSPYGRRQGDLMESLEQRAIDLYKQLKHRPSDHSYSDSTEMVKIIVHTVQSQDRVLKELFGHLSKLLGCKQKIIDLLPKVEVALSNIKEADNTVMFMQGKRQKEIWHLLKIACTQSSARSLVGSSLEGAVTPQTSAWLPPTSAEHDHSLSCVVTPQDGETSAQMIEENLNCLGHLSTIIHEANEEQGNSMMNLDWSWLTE

[12] = test system: Mast/stem cell growth factor receptor Kit (Homo sapiens), P10721 [A829P]; assay: Inhibition of T7 bacteriophage fused human KIT A829P mutant at 10 uM by KINOMEscan analysis relative to control
[13] = biological target: Tyrosine-protein kinase Lck (Homo sapiens) (UniProt P06239); assay: Inhibition of T7 bacteriophage fused human LCK at 10 uM by KINOMEscan analysis relative to control
[14] = biological target: Serine/threonine-protein kinase Nek6 (Homo sapiens) (UniProt Q9HC98); assay: Inhibition of T7 bacteriophage fused human NEK6 at 10 uM by KINOMEscan analysis relative to control
Serine/threonine-protein kinase Nek6 (Homo sapiens), sequence (Q9HC98 whole entry, the tested form may be a part, canonical isoform): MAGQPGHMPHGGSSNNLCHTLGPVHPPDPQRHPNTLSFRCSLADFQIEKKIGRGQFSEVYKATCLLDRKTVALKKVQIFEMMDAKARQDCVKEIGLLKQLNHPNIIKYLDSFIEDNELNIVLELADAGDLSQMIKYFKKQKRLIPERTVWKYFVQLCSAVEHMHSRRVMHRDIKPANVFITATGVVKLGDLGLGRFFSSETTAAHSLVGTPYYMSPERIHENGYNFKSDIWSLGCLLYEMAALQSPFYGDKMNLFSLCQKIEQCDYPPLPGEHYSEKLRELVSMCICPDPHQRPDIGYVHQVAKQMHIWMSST

[15] = test system: Phosphatidylinositol 4,5-bisphosphate 3-kinase catalytic subunit alpha isoform (Homo sapiens), P42336 [E545K]; assay: Inhibition of T7 bacteriophage fused human PIK3CA E545K mutant at 10 uM by KINOMEscan analysis relative to control
[16] = test system: Phosphatidylinositol 4,5-bisphosphate 3-kinase catalytic subunit alpha isoform (Homo sapiens), P42336 [Q546K]; assay: Inhibition of T7 bacteriophage fused human PIK3CA Q546K mutant at 10 uM by KINOMEscan analysis relative to control
Phosphatidylinositol 4,5-bisphosphate 3-kinase catalytic subunit alpha isoform (Homo sapiens), P42336 [Q546K], sequence (P42336 whole entry Q546K, the tested form may be a part, canonical isoform): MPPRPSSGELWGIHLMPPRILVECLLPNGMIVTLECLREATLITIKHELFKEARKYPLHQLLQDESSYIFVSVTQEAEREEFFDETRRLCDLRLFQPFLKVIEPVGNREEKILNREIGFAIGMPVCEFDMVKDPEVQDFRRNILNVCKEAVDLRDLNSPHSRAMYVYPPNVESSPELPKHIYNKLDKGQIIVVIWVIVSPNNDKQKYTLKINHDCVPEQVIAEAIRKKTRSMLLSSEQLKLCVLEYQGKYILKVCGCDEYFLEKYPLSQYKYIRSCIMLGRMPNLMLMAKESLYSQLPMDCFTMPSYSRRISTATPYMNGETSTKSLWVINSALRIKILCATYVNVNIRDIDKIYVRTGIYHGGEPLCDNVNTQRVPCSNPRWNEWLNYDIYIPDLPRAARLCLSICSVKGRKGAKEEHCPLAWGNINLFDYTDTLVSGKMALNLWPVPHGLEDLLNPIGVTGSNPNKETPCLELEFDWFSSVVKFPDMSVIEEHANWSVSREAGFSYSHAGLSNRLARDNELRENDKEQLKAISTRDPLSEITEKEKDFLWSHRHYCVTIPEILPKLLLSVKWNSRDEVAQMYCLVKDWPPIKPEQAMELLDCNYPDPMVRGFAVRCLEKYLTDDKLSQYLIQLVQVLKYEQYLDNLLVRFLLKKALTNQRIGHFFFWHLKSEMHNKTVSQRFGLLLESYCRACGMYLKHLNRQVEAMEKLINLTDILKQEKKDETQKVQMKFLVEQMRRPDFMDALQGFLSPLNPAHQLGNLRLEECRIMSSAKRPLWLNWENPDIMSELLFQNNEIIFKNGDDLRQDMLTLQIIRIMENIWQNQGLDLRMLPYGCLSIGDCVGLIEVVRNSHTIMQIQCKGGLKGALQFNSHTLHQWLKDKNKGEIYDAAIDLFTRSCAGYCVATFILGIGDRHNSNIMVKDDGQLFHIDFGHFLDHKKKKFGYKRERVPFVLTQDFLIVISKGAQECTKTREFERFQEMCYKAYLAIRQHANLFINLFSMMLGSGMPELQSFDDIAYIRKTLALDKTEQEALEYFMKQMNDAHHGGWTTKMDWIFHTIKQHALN

[17] = biological target: Phosphatidylinositol 5-phosphate 4-kinase type-2 beta (Homo sapiens) (UniProt P78356); assay: Inhibition of T7 bacteriophage fused human PIP5K2B at 10 uM by KINOMEscan analysis relative to control
[18] = biological target: Serine/threonine-protein kinase D2 (Homo sapiens) (UniProt Q9BZL6); assay: Inhibition of T7 bacteriophage fused human PRKD2 at 10 uM by KINOMEscan analysis relative to control
[19] = biological target: Serine/threonine-protein kinase RIO3 (Homo sapiens) (UniProt O14730); assay: Inhibition of T7 bacteriophage fused human RIOK3 at 10 uM by KINOMEscan analysis relative to control
[20] = biological target: Tyrosine-protein kinase Fer (Homo sapiens) (UniProt P16591); assay: Inhibition of T7 bacteriophage fused human FER at 10 uM by KINOMEscan analysis relative to control; values are per cent of control
Tyrosine-protein kinase Fer (Homo sapiens), sequence (P16591 whole entry, looked up, the tested form may be a part): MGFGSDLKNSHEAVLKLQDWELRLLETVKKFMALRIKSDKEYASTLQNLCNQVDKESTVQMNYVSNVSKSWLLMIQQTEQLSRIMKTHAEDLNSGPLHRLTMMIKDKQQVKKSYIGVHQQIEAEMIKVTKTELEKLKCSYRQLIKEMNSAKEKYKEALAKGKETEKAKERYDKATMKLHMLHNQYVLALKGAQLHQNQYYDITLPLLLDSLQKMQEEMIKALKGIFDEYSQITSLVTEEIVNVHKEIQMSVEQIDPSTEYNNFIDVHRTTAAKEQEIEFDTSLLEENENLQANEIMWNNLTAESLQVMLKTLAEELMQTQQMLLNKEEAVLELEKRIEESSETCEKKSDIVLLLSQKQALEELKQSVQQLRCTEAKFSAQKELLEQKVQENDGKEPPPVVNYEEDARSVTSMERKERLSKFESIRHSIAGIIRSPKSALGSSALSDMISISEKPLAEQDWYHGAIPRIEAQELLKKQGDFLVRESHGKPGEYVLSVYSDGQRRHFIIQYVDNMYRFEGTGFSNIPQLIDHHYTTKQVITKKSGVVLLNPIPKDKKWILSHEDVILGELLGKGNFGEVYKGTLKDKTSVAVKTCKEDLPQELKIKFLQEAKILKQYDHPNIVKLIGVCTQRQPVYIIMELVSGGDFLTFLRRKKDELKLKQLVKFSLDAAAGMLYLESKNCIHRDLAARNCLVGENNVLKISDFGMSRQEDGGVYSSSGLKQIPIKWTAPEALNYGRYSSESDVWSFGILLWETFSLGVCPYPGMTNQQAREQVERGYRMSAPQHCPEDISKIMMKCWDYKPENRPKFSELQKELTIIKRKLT

[21] = biological target: Death-associated protein kinase 2 (Homo sapiens) (UniProt Q9UIK4); assay: Inhibition of T7 bacteriophage fused human DAPK2 at 10 uM by KINOMEscan analysis relative to control; values are per cent of control
[22] = biological target: Ephrin type-A receptor 2 (Homo sapiens) (UniProt P29317); assay: Inhibition of T7 bacteriophage fused human EPHA2 at 10 uM by KINOMEscan analysis relative to control; values are per cent of control
[23] = biological target: Fibroblast growth factor receptor 4 (Homo sapiens) (UniProt P22455); assay: Inhibition of T7 bacteriophage fused human FGFR4 at 10 uM by KINOMEscan analysis relative to control; values are per cent of control
Fibroblast growth factor receptor 4 (Homo sapiens), sequence (P22455 22-802 limits assumed): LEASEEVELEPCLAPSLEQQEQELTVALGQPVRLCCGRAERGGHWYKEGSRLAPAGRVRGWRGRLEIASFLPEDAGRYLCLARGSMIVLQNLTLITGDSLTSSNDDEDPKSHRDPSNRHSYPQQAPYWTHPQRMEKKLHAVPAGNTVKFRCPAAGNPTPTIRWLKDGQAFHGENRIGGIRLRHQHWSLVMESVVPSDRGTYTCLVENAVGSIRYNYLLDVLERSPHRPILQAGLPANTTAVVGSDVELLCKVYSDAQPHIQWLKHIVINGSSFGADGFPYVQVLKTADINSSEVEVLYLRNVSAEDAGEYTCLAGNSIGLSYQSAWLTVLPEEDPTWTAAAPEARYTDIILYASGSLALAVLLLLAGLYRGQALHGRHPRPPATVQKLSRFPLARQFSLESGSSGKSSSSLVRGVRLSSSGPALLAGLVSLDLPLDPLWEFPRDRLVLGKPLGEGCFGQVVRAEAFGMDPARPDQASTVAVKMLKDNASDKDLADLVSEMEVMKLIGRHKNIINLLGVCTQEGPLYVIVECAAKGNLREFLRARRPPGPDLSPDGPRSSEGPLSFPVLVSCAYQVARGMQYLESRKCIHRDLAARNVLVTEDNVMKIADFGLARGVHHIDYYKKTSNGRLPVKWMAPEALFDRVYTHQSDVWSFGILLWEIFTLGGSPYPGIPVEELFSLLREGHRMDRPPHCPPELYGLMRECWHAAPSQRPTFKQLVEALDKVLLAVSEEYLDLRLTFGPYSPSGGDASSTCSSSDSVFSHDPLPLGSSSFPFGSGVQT

[24] = biological target: Serine/threonine-protein kinase LATS2 (Homo sapiens) (UniProt Q9NRM7); assay: Inhibition of T7 bacteriophage fused human LATS2 at 10 uM by KINOMEscan analysis relative to control; values are per cent of control
[25] = biological target: MAP kinase-interacting serine/threonine-protein kinase 1 (Homo sapiens) (UniProt Q9BUB5); assay: Inhibition of T7 bacteriophage fused human MKNK1 at 10 uM by KINOMEscan analysis relative to control; values are per cent of control
[26] = biological target: Mitogen-activated protein kinase kinase kinase kinase 3 (Homo sapiens) (UniProt Q8IVH8); assay: Inhibition of T7 bacteriophage fused human MAP4K3 at 10 uM by KINOMEscan analysis relative to control; values are per cent of control
[27] = test system: Leucine-rich repeat serine/threonine-protein kinase 2 (Homo sapiens), Q5S007 [A2016T]; assay: Inhibition of drug-resistant GFP-tagged LRRK2 A2016T mutant phosphorylation at Ser935 residue (unknown origin) transfected in HEK293 cells upto 3 uM incubated for 90 mins by immunoblot analysis; type: cell-based
Procedure, shortened: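 HEK293 cells stably expressing GFP-LRRK2 variants, grown in DMEM with 10% FBS, 2 mM glutamine and penicillin/streptomycin. Compound added from DMSO stock (final DMSO ≤1%) at increasing concentrations for 90 min, DMSO control. Cells were PBS-washed and lysed in Triton X-100 lysis buffer. Lysates were run on 8% SDS-PAGE and immunoblotted with rabbit monoclonals against pSer910, pSer935 and total LRRK2.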

Serine/threonine-protein kinase A-Raf (Homo sapiens), sequence (P10398 whole entry, the tested form may be a part): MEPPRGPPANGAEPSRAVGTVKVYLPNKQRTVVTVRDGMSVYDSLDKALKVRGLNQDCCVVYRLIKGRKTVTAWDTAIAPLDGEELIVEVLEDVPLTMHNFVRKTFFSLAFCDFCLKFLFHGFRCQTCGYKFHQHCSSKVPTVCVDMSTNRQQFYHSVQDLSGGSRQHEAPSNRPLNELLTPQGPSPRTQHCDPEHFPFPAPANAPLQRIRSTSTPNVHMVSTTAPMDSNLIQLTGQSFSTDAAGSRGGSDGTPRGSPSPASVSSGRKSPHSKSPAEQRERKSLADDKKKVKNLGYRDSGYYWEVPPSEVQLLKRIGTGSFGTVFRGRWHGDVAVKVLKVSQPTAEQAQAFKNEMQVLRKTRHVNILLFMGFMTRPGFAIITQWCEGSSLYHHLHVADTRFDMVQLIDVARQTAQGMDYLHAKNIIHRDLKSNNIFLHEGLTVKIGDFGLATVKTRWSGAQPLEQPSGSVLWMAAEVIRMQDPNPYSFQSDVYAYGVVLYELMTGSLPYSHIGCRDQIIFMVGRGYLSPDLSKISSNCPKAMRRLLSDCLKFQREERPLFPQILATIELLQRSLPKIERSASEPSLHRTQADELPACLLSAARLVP

## COc1cc(C(=O)N2CCC(N3CCN(C)CC3)CC2)ccc1Nc1ncc2c(n1)N(C1CCCC1)c1ccccc1C(=O)N2C
[1]
  inhibition: -0.7%

## COc1cc(N2CCC(N3CCN(C)CC3)CC2)ccc1Nc1ncc2c(n1)N(C)c1ccccc1C(=O)N2C
[2]
  inhibition: 100%
[3]
  inhibition: 100%
[4]
  inhibition: 82%
[5]
  inhibition: 100%
[6]
  inhibition: 100%
[7]
  inhibition: 100%
[8]
  inhibition: 100%
[9]
  inhibition: 100%
[10]
  inhibition: 100%
[11]
  inhibition: 100%
[12]
  inhibition: 100%
[13]
  inhibition: 100%
[14]
  inhibition: 76%
[15]
  inhibition: 100%
[16]
  inhibition: 91%
[17]
  inhibition: 100%
[18]
  inhibition: 59%
[19]
  inhibition: 85%
[20]
  residual activity: 51%
[21]
  residual activity: 67%
[22]
  residual activity: 92%
[23]
  residual activity: 28%
[24]
  residual activity: 95%
[25]
  residual activity: 50%
[26]
  residual activity: 71%

## CCOc1cc(C(=O)N2CCC(N3CCN(C)CC3)CC2)ccc1Nc1ncc2c(n1)N(C1CCCC1)c1ccccc1C(=O)N2C
[27]
  inhibition: inactive
